Measurements published in ChEMBL document CHEMBL1123499, “Synthesis, saludiuretic, and antihypertensive activity of 6,7-disubstituted 1(2H)- and 3,4-dihydro-1(2H)-phthalazinones” (1986).

Assays:
Rattus norvegicus [1] = species on record: Rattus norvegicus; assay: Saluretic activity in rats after 0-5 hours, as sodium ion concentration in urine; format: functional
Summary of the method: (§1)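 Male Sabra rats (170-200 g), fasted 18 h, dosed orally 50 mg/kg in saline at 25 mL/kg, eight per compound, two per metabolic cage, no food or water. Urine collected 5 and 24 h after dosing and centrifuged. Chloride titrated with Hg(NO3)2/diphenylcarbazone after HNO3 acidification; Na+ and K+ by atomic absorption.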

Rattus norvegicus [2] = species on record: Rattus norvegicus; assay: Saluretic activity in rats after 5-24 hours, as chloride ion concentration in urine; format: functional; summary of the method: as §1
Rattus norvegicus [3] = species on record: Rattus norvegicus; assay: Diuretic activity in rats at time intervals of 5-24 hours; format: functional, Urine
Summary of the method: (§2)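 Male Sabra rats (170-200 g), starved 18 h, given 50 mg/kg by stomach tube in saline (25 mL/kg load), eight per compound, saline and furosemide controls run alongside. Held two per metabolic cage at 22 °C without food or water. Urine volume measured at 5 and 24 h collections.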

Rattus norvegicus [4] = species on record: Rattus norvegicus; assay: Saluretic activity in rats after 5-24 hours, as sodium ion concentration in urine; format: functional; summary of the method: as §1
Rattus norvegicus [5] = species on record: Rattus norvegicus; assay: Saluretic activity in rats after 0-5 hours, as chloride ion concentration in urine; format: functional; summary of the method: as §1
Rattus norvegicus [6] = species on record: Rattus norvegicus; assay: Saluretic activity in rats after 5-24 hours, as potassium ion concentration in urine; format: functional; summary of the method: as §1
Rattus norvegicus [7] = species on record: Rattus norvegicus; assay: Saluretic activity in rats after 0-24 hours, as chloride ion concentration in urine; format: functional; summary of the method: as §1
Rattus norvegicus [8] = species on record: Rattus norvegicus; assay: Diuretic activity in rats at time intervals of 0-5 hours; format: functional, Urine; summary of the method: as §2
Rattus norvegicus [9] = species on record: Rattus norvegicus; assay: Saluretic activity in rats after 0-5 hours, as potassium ion concentration in urine; format: functional; summary of the method: as §1
Rattus norvegicus [10] = species on record: Rattus norvegicus; assay: Diuretic activity in rats at time intervals of 0-24 hours; format: functional, Urine; summary of the method: as §2
Rattus norvegicus [11] = species on record: Rattus norvegicus; assay: Saluretic activity in rats after 0-24 hours, as sodium ion concentration in urine; format: functional; summary of the method: as §1
Rattus norvegicus [12] = species on record: Rattus norvegicus; assay: Saluretic activity in rats after 0-24 hours, as potassium ion concentration in urine; format: functional; summary of the method: as §1
Rattus norvegicus [13] = species on record: Rattus norvegicus; assay: Saluretic activity in rats after 0-5 hours, as ratio of Na+/K+ ion concentration in urine; format: functional; summary of the method: as §1
Rattus norvegicus [14] = species on record: Rattus norvegicus; assay: Saluretic activity in rats after 5-24 hours, as ratio of Na+/K+ ion concentration in urine; format: functional; summary of the method: as §1
Rattus norvegicus [15] = species on record: Rattus norvegicus; assay: Saluretic activity in rats after 0-24 hours, as ratio of Na+/K+ ion concentration in urine; format: functional; summary of the method: as §1
Rattus norvegicus [16] = species on record: Rattus norvegicus; assay: Compound was tested for antihypertensive activity in rat after 1 hr postdose; format: functional
Summary of the method: (§3)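 DOCA/saline hypertensive Sprague-Dawley rats (250-350 g), six per group, given 10 mg/kg doca s.c. daily with saline until systolic BP reached 170 mmHg (usually 3-4 weeks). Oral 25 mg/kg in 5 mL/kg 1% methylcellulose. Systolic BP by tail-cuff before and 1, 4, 24 h after; drop reported as mean ± SD.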

Rattus norvegicus [17] = species on record: Rattus norvegicus; assay: Compound was tested for antihypertensive activity in rat after 24 hr postdose; format: functional; summary of the method: as §3
Rattus norvegicus [18] = species on record: Rattus norvegicus; assay: Compound was tested for antihypertensive activity in rat after 4 hr postdose; format: functional; summary of the method: as §3

Row | Compound | Saluretic activity (Rattus norvegicus [1]) | Saluretic activity (Rattus norvegicus [2]) | Diuretic activity (Rattus norvegicus [3]) | Saluretic activity (Rattus norvegicus [4]) | Saluretic activity (Rattus norvegicus [5]) | Saluretic activity (Rattus norvegicus [6]) | Saluretic activity (Rattus norvegicus [7]) | Diuretic activity (Rattus norvegicus [8]) | Saluretic activity (Rattus norvegicus [9]) | Diuretic activity (Rattus norvegicus [10]) | Saluretic activity (Rattus norvegicus [11]) | Saluretic activity (Rattus norvegicus [12]) | Ratio (Rattus norvegicus [13]) | Ratio (Rattus norvegicus [14]) | Ratio (Rattus norvegicus [15]) | Decrease in blood pressure (Rattus norvegicus [16]) | Decrease in blood pressure (Rattus norvegicus [17]) | Decrease in blood pressure (Rattus norvegicus [18])
1 | NS(=O)(=O)c1cc2cnnc(O)c2cc1Cl | 6.14 m equiv kg-1 | 5.02 m equiv kg-1 | 3.2 mL | 4.3 m equiv kg-1 | 4.1 m equiv kg-1 | 3.19 m equiv kg-1 | 9.12 m equiv kg-1 | 5.6 mL | 2.51 m equiv kg-1 | 8.8 mL | 10.44 m equiv kg-1 | 5.7 m equiv kg-1 | 2.44 | 1.35 | 1.83 |  |  | 
2 | NS(=O)(=O)c1cc2c(cc1Cl)CNNC2=O | 6.55 m equiv kg-1 | 4.16 m equiv kg-1 | 6.2 mL | 4.36 m equiv kg-1 | 8.32 m equiv kg-1 | 3.45 m equiv kg-1 | 12.48 m equiv kg-1 | 6.5 mL | 2.18 m equiv kg-1 | 12.7 mL | 10.91 m equiv kg-1 | 5.63 m equiv kg-1 | 3 | 1.27 | 1.94 | 24.7 mmHg | 27 mmHg | 31 mmHg
3 | NS(=O)(=O)c1cc2c(cc1Cl)CNN(Cc1ccccc1)C2=O | 6.9 m equiv kg-1 | 5 m equiv kg-1 | 6.6 mL | 5.7 m equiv kg-1 | 8.69 m equiv kg-1 | 4.18 m equiv kg-1 | 13.69 m equiv kg-1 | 6.6 mL | 2.61 m equiv kg-1 | 13.2 mL | 12.6 m equiv kg-1 | 6.79 m equiv kg-1 | 2.65 | 1.36 | 1.86 |  |  | 
4 | NS(=O)(=O)c1cc2c(=O)n(-c3cccc(C(F)(F)F)c3)ncc2cc1Cl | 2.18 m equiv kg-1 |  | 4.4 mL |  |  | 3.04 m equiv kg-1 |  | 2.2 mL | 1.27 m equiv kg-1 | 6.6 mL | 6.25 m equiv kg-1 | 4.31 m equiv kg-1 | 1.72 | 1.33 | 1.45 |  |  | 
5 | CN1NCc2cc(S(N)(=O)=O)c(Cl)cc2C1=O | 2.41 m equiv kg-1 | 5.29 m equiv kg-1 | 3.4 mL | 4.94 m equiv kg-1 | 2.76 m equiv kg-1 | 3 m equiv kg-1 | 8.05 m equiv kg-1 | 2.7 mL | 1.35 m equiv kg-1 | 6.1 mL | 7.35 m equiv kg-1 | 4.35 m equiv kg-1 | 1.78 | 1.64 | 1.69 |  |  | 
6 | NS(=O)(=O)c1cc2c(cc1Cl)C(=O)N(Cc1ccccc1)NC2 | 4.01 m equiv kg-1 | 5.39 m equiv kg-1 | 3.6 mL | 5.5 m equiv kg-1 | 5.14 m equiv kg-1 | 3.29 m equiv kg-1 | 10.53 m equiv kg-1 | 4 mL | 1.92 m equiv kg-1 | 7.6 mL | 9.51 m equiv kg-1 | 5.21 m equiv kg-1 | 2.1 | 1.67 | 1.83 |  |  | 
7 | NS(=O)(=O)c1cc2c(=O)n(Cc3ccco3)ncc2cc1Cl | 3.68 m equiv kg-1 | 1.46 m equiv kg-1 | 1 mL | 2.4 m equiv kg-1 | 3.8 m equiv kg-1 | 2.16 m equiv kg-1 | 5.26 m equiv kg-1 | 1.8 mL | 1.58 m equiv kg-1 | 2.8 mL | 6.08 m equiv kg-1 | 3.74 m equiv kg-1 | 2.83 | 1.11 | 1.63 |  |  | 
